Published values of several laboratories.
Protocols differ between the studies behind these lines.
Read-out: cell growth or viability

Compound | cell line | assay | setting | CC50
O[C@@H](c1cc(C(F)(F)F)nc2c(C(F)(F)F)cccc12)[C@H]1CCCCN1 | HEK293 | MTT | 24 h | 8.84 µM
N#Cc1cc(Cl)cc(Oc2ccc(Cl)cc2OCCn2cc(Cl)c(=O)[nH]c2=O)c1 | MT2 |  |  | 31 µM
CCOc1ccc(-c2nc(CNCCc3ccc(F)cc3)cs2)cc1 | HEK293 | MTT | 24 h | 39 µM
O=P(O)(O)c1cc2c(O)c(c1)Cc1cc(P(=O)(O)O)cc(c1O)Cc1cc(P(=O)(O)O)cc(c1O)Cc1cc(P(=O)(O)O)cc(c1O)Cc1cc(P(=O)(O)O)cc(c1O)Cc1cc(P(=O)(O)O)cc(c1O)Cc1cc(P(=O)(O)O)cc(c1O)Cc1cc(P(=O)(O)O)cc(c1O)C2 | HEK293 | ATP luminescence | 24 h | 747 µM
NCCN(C(=O)c1ccc(Cl)cc1Cl)c1ccc(OCc2ccc(Cl)cc2)cc1 | HEK293 | MTT | 24 h | 7.96 µM
CC(C)c1cccc(=O)c(O)c1 | HepDES19 | MTS | 72 h | 66.4 µM
Cc1nc(C(CN)NC(=O)C(=O)Nc2ccc3c(c2)OCO3)sc1CO (centres unmarked) | MT2 | MTS | 96 h | ≥ 650 µM
C=C(C)c1ccccc(=O)c1O | HepDES19 | MTS | 72 h | 53.5 µM
CC1c2cc(c(O)c(O)c2O)C(C)c2cc(c(O)c(O)c2O)C(C)c2cc(c(O)c(O)c2O)C(C)c2cc1c(O)c(O)c2O (centres unmarked) | HEK293 | MTT | 24 h | 402 µM
CC/C(=C(\c1ccccc1)c1ccc(OCCN(C)C)cc1)c1ccccc1 | HEK293 | resazurin | 20 h | 5.62 µM
CC[C@H](C)[C@H](NC(=O)OCC1c2ccccc2-c2ccccc21)C(=O)Sc1cccccc1=O | HepDES19 | MTS | 72 h | 42.6 µM
COC(=O)N[C@H](C(=O)N1CCC[C@H]1c1nc(-c2ccc(-c3ccc(-c4c[nH]c([C@@H]5CCCN5C(=O)[C@@H](NC(=O)OC)C(C)C)n4)cc3)cc2)c[nH]1)C(C)C | MT2 |  | 5 days | 90 µM
O=c1cccccc1Sc1cccccc1=O | HepDES19 | MTS | 72 h | 20.8 µM
N=C(N)c1ccc(OCCCCCOc2ccc(C(=N)N)cc2)cc1 | HEK293 | MTT | 24 h | 82.9 µM
